We go through 18 compounds from PubChem BioAssay.

Assay [1] in a line: S. cerevisiae growth inhibition in permissive medium (OD615), pilot counter-assay for S. cerevisiae lifespan shortening project, permissive growth control (AID 705;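 active means growth inhibition above 25% in both replicates, a cutoff set 3 SD above the mean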). Conditions: OD615, 24 h, at 10 µM, hits give high values. An outline of the steps: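 Test system: Saccharomyces cerevisiae strain carrying genetically modified DeaD replicative-lifespan system; buffer or medium: SC raffinose/galactose permissive medium; dosing: one dose 10 µM, DMSO 0.25% final; times: 24 h exposure, 30 °C; measured by: OD at 615 nm; read-out basis: growth inhibition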

Assay [2] in a line: S. cerevisiae growth inhibition in restrictive medium, OD615, pilot screen, restrictive growth control, yeast lifespan reduction project (AID 706;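 active means growth inhibition above a set limit, 3 SD over mean compound inhibition, in both replicates, cut at about 43% in these data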;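 further: modified DeaD lifespan yeast strain shifted to restrictive glucose medium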). The conditions noted are these: OD615, 48 h, at 10 µM, hits give high values. The method in brief: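 material = engineered S. cerevisiae DeaD strain | buffer or medium = glucose-based CSMM-D restrictive medium | dosing = one concentration, 10 µM final, 0.25% DMSO | schedule = 4 h pre-growth plus 48 h compound exposure, 30 °C | detection = OD615 absorbance reading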

Assay [3] in a line: doxorubicin toxicity protection in MRP-1 cells – H69AR cells, CellTiter-Glo, duplicate, MRP-1 activator project, pilot screen (AID 807;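 active means viability increase at or above a cutoff of the median across tested compounds plus 3 SD, cut at about 8.5% in these data, passing the limit was not always enough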;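 further: compound pretreatment 18-22 h then 72 h combined with doxorubicin; 0% = doxorubicin alone and 100% = vehicle without doxorubicin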). The conditions noted are these: H69AR viability with doxorubicin, CellTiter-Glo luminescence; at 10 µM; hits give high values. On the technique in general: Cellular ATP, detected with luciferase, serves as a proxy for viable cell number.
The nature of assay [4]: viability of HCT116 without oncogenic beta-catenin – human colon tumor cells, pilot screen (AID 823;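 active means cell viability at or below a set limit in both duplicate runs, the limit being the all-compound median minus 4 SD, cut at about 23% in these data, passing the limit was not always enough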;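 further: 0% = wells killed by 20 µM Hyamine and 100% = untreated DMSO cell wells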). Conditions: HCT116 beta-catenin knockout viability, CellTiter-Glo, 60 h; at 10 µM; hits give low values.
Assay [5] can be described thus: RAM pathway blockade in budding yeast – dse1pr::URA3 reporter, 5-FOA selection, pilot screen (AID 869).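 Further: 0% = DMSO wells with no growth and 100% = 10 µM 1-NA-PP1 with full growth; RAM network block rescues cells from 5-FOA so hits raise OD615 growth.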 The conditions noted are these: S. cerevisiae dse1pr::URA3 5-FOA growth, OD615, 2 d; at 10 µM; hits give high values; strain carries analog-sensitive mutant Cbk1 kinase.
Assay [6] is described as follows: RAM signaling pathway blockade in yeast – S. cerevisiae, Pdr1DBD-CYC8 efflux-inhibited sensitized strain, primary screen (AID 1298;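 active means RAM network inhibition above 8.4% in each of two replicates, 3 SD over the compound average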;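 further: 0% = DMSO untreated cells without growth and 100% = 10 µM 1-NA-PP1 full growth; higher means more yeast growth rescued from 5-FOA killing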). Conditions: S. cerevisiae cbk1-as DSE1-URA3 strain, 5-FOA growth OD615, 2 d; at 50 µM; hits give high values.

Unmarked numbers belong to inactive results. Inconclusive results are not listed. Activity calls are given as the source filed them.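 How the source made its calls, unless noted: active means inhibition over a set limit, the all-compound mean plus 3 SD, in both replicate runs; inconclusive means over that limit in just one replicate run; inactive means at or under that limit in both runs.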

With `COCc1cc(=O)n2c(-c3ccccc3OC)n[nH]c2n1`, the growth inhibition in assay [1] is -14%; in assay [2], 4.39%. Also, in assay [3], the viability increase was -3.36%. Further, the viability in assay [4] is 92.7%. In addition, in assay [5], the inhibition is 2.2%. The RAM network inhibition in assay [6] is 9.13%.

As for `CCCCCn1c(=O)[nH]c2cc(C(=O)NCCCN(CC)CC)ccc2c1=O`, the growth inhibition in assay [1] is -20.8%; in assay [2], -0.04%. Besides, in assay [3], the viability increase was -4.48%. Further, the viability in assay [4] was 47.3%. The inhibition in assay [5] is 1.65%. Also, the RAM network inhibition in assay [6] was 3.74%.

Turning to `Cc1ccc(S(=O)(=O)c2nc(-c3ccc(F)cc3)oc2SCC(N)=O)cc1`, the growth inhibition is -20.8% in assay [1] and 0.745% in assay [2]. For the same compound, the viability increase in assay [3] was -2.75%. Also, the viability in assay [4] is 100%. Besides, the inhibition in assay [5] is 1.27%. The RAM network inhibition in assay [6] was 1.2%.

Take `O=C1CC(N2CCN(Cc3ccc4c(c3)OCO4)CC2)C(=O)N1Cc1ccc(N2CCCC2=O)cc1` (stereo not drawn): the growth inhibition in assay [1] was -28.2%; in assay [2], -0.61%. In addition, the viability increase in assay [3] was -1.61%. The viability in assay [4] is 90.3%. In addition, in assay [5], the inhibition is 2.29%. The RAM network inhibition in assay [6] was 7.63%.

Regarding `CCOC(=O)N1CCN(C(=O)CNS(=O)(=O)c2cccs2)CC1`, the growth inhibition is 7.6% in assay [1] and 1.46% in assay [2]. The viability increase in assay [3] is -2.69%. For the same compound, the viability in assay [4] was 93.3%. Moreover, in assay [5], the inhibition is 0.785%. Further, the RAM network inhibition in assay [6] was 2.76%.

For `CCOC(=O)C1=C(N)OC2=C(C(=O)CCC2)C1c1cccnc1` (stereo not drawn), the growth inhibition was -6.66% in assay [1] and 4.47% in assay [2]. Moreover, in assay [3], the viability increase was -2.49%. Moreover, the viability in assay [4] was 104%. Further, in assay [5], the inhibition was 1.22%. Besides, the RAM network inhibition in assay [6] was 2.44%.

As to `CCN1CCN(C(=O)C2c3cc(OC)c(OC)cc3C(=O)N(C)C2c2ccc(SC)cc2)CC1` (stereo not drawn), the values for the growth inhibition in assay [1] and in assay [2] were -12.5% and -4.19%, respectively. Besides, in assay [3], the viability increase was -3.74%. Besides, the viability in assay [4] was 92.3%. Besides, the inhibition in assay [5] was 0.995%. Further, the RAM network inhibition in assay [6] was 2.33%.

In the case of `O=c1[nH]n(-c2ncnc3c2cnn3-c2ccccc2)c(=O)c2ccccc12`, the growth inhibition in assay [1] was -3.32%; in assay [2], 13.1%. Also, the viability increase in assay [3] was -2.9%. Besides, the viability in assay [4] is 101%. Further, in assay [5], the inhibition was 1.52%. The RAM network inhibition in assay [6] was 2.07%.

For `Cc1ccc(C)c(S(=O)(=O)Nc2ccccc2C(=O)Nc2cc(C)on2)c1`, the figures for the growth inhibition in assay [1] and in assay [2] were -32.7% and -4.75%, respectively. Also, the viability increase in assay [3] was -3.6%. The viability in assay [4] was 77.3%. The inhibition in assay [5] is 2.54%. In assay [6], the RAM network inhibition is 6.23%.

For the compound `COc1cc(-c2nnn(CC#N)n2)ccc1OCc1ccccc1`, the results for the growth inhibition in assay [1] and in assay [2] were -6.28% and 9.63%, respectively. The viability increase in assay [3] is 0.59%. Further, the viability in assay [4] is 94.5%. The inhibition in assay [5] is 1.28%. In addition, in assay [6], the RAM network inhibition was 1.51%.

As to `Cc1c(C(=O)Nc2ccncc2)sc2nc(-c3ccc(F)cc3)cn12`, the growth inhibition was -5.44% in assay [1] and 11.7% in assay [2]. In assay [3], the viability increase was -6.8%. Further, the viability in assay [4] is 42.3%. Also, the inhibition in assay [5] was 1.96%. Besides, the RAM network inhibition in assay [6] was 8.43%.

Regarding `COc1ccc(CNC(=O)c2ccc(NC(=O)C3CCCO3)cc2)cc1` (stereo not drawn), the growth inhibition in assay [1] is -16.3%; in assay [2], -0.99%. In addition, in assay [3], the viability increase was 0.75%. In assay [4], the viability was 98.6%. In assay [5], the inhibition is 2.87%. In assay [6], the RAM network inhibition was 8.83%.

For `COCCNC(=O)c1cn(C)c(=O)c2cc(OC)c(OC)cc12`, the growth inhibition is -20.6% in assay [1] and -7.83% in assay [2]. Further, the viability increase in assay [3] was -1.73%. In addition, the viability in assay [4] is 95.5%. Besides, the inhibition in assay [5] is 1.6%. Moreover, in assay [6], the RAM network inhibition was 7.53%.

As for `CNC(=O)c1ccc(-c2sc3nc(N4CCOCC4)c4c(c3c2N)CCCC4)o1`, the results for the growth inhibition in assay [1] and in assay [2] were 0.875% and 17.2%, respectively. For the same compound, the viability increase in assay [3] is -7.88%. For the same compound, the viability in assay [4] is 39.6%. The inhibition in assay [5] is -0.54%. The RAM network inhibition in assay [6] was 5.11%.

Take `CN1CCc2c(sc3nc(SCC(N)=O)n(-c4ccccc4)c(=O)c23)C1`: the growth inhibition in assay [1] was -17.8%; in assay [2] it was 9.25%. Further, the viability increase in assay [3] is -0.53%. Moreover, the viability in assay [4] was 84.3%. In assay [5], the inhibition was 4.08%. In addition, the RAM network inhibition in assay [6] is 3.54%.

Turning to `CCn1cc(C(=O)N2CCN(c3ccccn3)CC2)c2cc(OC)c(OC)cc2c1=O`, the values for the growth inhibition in assay [1] and in assay [2] were -18% and -7.93%, respectively. In addition, in assay [3], the viability increase is -4.32%. For the same compound, in assay [4], the viability was 104%. Moreover, in assay [5], the inhibition was 0.495%. Besides, the RAM network inhibition in assay [6] was 6.02%.

For the compound `COc1cc(C2=Nc3c(c(C)nn3-c3ccccc3)P(=O)(N3CCOCC3)O2)cc(OC)c1OC` (stereo not drawn), the growth inhibition in assay [1] was 12.4%; in assay [2], 0.78%. Further, the viability increase in assay [3] was -2.26%. In addition, in assay [4], the viability was 92%. Also, the inhibition in assay [5] is 0.485%. Moreover, the RAM network inhibition in assay [6] is 2.86%.

With `CCCCCCn1c(SCC(=O)c2ccccc2)nc2c1c(=O)[nH]c(=O)n2C`, the growth inhibition is -4.82% in assay [1] and 42.6% (active) in assay [2]. For the same compound, the viability increase in assay [3] was -7.17%. In assay [4], the viability was 53%. Moreover, in assay [5], the inhibition was 2.08%. Further, the RAM network inhibition in assay [6] was 6.13%.

One may read the viability as a read-out of living cells in per cent, often relative to untreated cells. As a reminder, the inhibition is the change of the read-out against control, counted positive when it falls.
